Activity calls are given as the source filed them. Rule as the data show it, unless noted: active = inhibition above about 31%; inactive = the rest.
Columns and labels:
[1] = HUVEC growth inhibition – cell-based, human, primary screen (AID 575;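 active = viability at or below 30% in both replicate assays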;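 also: 100% = median of untreated cell wells with 0.1% DMSO on each plate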); conditions: HUVEC proliferation, CellTiter-Glo luminescence, 72 h; at 10 µM; stronger effect = lower value
Outline: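 System – primary HUVEC, no more than 12 passages · Medium – Low-serum (2% FBS) EBM, supplemented · Times – 72 h exposure, 37 °C, 5% CO2, 30 min RT equilibration · Measured by – luminescent ATP assay · Read-out – % viability relative to median vehicle-well signal on each plate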

[2] = growth inhibitors of H69AR lung tumor, primary screen, human, duplicate replicates (AID 580;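 active = viability at or under a set limit in both replicates, limit being median viability minus 3 SD, cut at about 48% in these data, passing the limit was not always enough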;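 also: 100% = mean luminescence of untreated wells and 0% = no signal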); conditions: H69AR lung tumor cells viability, ATP luminescence, 72 h; at 10 µM; stronger effect = lower value
[3] = reversal of MRP1-mediated doxorubicin resistance, pilot screen, H69AR cells, doxorubicin co-treatment (AID 601;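 active = viability loss from added drug above about 55%, and viability with drug at most 40%, in both replicates, limit read from the data, passing the limit was not always enough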); conditions: CellTiter-Glo, 72 h, at 10 µM; for differential viability (reversal): stronger effect = higher value
[4] = 384-well plate pilot, post-Golgi transport modulator project, inhibition of yeast transport mutant growth (AID 636); conditions: absorbance 615 nm, about 18 h, stronger effect = higher value
[5] = growth suppression of yeast trafficking mutant, preliminary HTS, modulators of trafficking downstream of Golgi apparatus project, 1536-format plate, OD 615 nm (AID 637; in the data active = inhibition above about 30%); conditions: yeast transport mutant growth, absorbance 615 nm, 18 h; stronger effect = higher value
[6] = H69AR cells + 2 uM doxorubicin, measured here: viability with 2 uM doxorubicin, stronger effect = lower value
[7] = H69AR cells, compound alone cytotoxicity

| SMILES | viability [1] | viability [2] | differential viability (reversal) ([3]; H69AR cells + 2 uM doxorubicin) | viability [3, 6] [%] | viability [3, 7] [%] | inhibition [4] | inhibition [5] |
| --- | --- | --- | --- | --- | --- | --- | --- |
| Cc1cc(NC(=O)COc2ncnc3sc(C)c(C)c23)no1 | 97.6% (inactive) | 89.8% (inactive) | 3.08% (inactive) | 86.7 | 89.8 | -3.77% (inactive) | 5.56% (inactive) |
| COc1nc2ccc(C)cc2cc1-c1noc(-c2cccnc2)n1 | 103% (inactive) | 104% (inactive) | 11.8% (inactive) | 91.9 | 104 | -2.37% (inactive) | -2.54% (inactive) |
| O=C(CN1c2cccc3cccc(c23)S1(=O)=O)N1CCOCC1 | 105% (inactive) | 92.5% (inactive) | -0.865% (inactive) | 93.4 | 92.5 | -3.2% (inactive) | 0.16% (inactive) |
| Fc1c(F)c(F)c(CSc2nc3ccccc3[nH]2)c(F)c1F | 105% (inactive) | 95.8% (inactive) | 11.8% (inactive) | 84 | 95.8 | 0.65% (inactive) | 3.02% (inactive) |
| CCOC(=O)C1=C(C)N(C)C(C)=C(C(=O)OCC)C1c1cccnc1 | 97.5% (inactive) | 92.4% (inactive) | 0.9% (inactive) | 91.5 | 92.4 | 0.79% (inactive) | -1.75% (inactive) |
| CN(C)c1oc(-c2ccccc2Cl)nc1C#N | 56.5% (inactive) | 94.9% (inactive) | 16.8% (inactive) | 78.1 | 94.9 | -3.33% (inactive) | 3.97% (inactive) |
| CCOC(=O)CCC(=O)c1c(C)oc2ccc(OC)cc12 | 81.8% (inactive) | 88.4% (inactive) | -5% (inactive) | 93.4 | 88.4 | 1.04% (inactive) | 13.3% (inactive) |
| CC(C)(C)OC(=O)N1CCN(c2ccc(NC(=O)c3cc4ccccc4oc3=O)cc2)CC1 | 103% (inactive) | 93% (inactive) | 8.14% (inactive) | 84.8 | 93 | -5.45% (inactive) | 1.59% (inactive) |
| CC1(C)CC(=O)C2=C(C1)Nc1nc(SCCN3CCOCC3)[nH]c(=O)c1C2c1cccs1 (configuration not stated) | 99.6% (inactive) | 89.9% (inactive) | 2.1% (inactive) | 87.8 | 89.9 | 1.69% (inactive) | 24% (inactive) |
| O=C(Nc1ccc(Cl)cc1)N1CCSCC1 | 97.6% (inactive) | 107% (inactive) | 17% (inactive) | 89.6 | 107 | -1.45% (inactive) | -0.16% (inactive) |
| Cc1ccc(S(=O)(=O)N2CCCC2)cc1S(=O)(=O)N1CCCC1 | 90.9% (inactive) | 98.6% (inactive) | 5.92% (inactive) | 92.7 | 98.6 | -3.25% (inactive) | 2.54% (inactive) |
| O=C(c1ccc(CNS(=O)(=O)c2cccc(C(F)(F)F)c2)cc1)N1CCOCC1 | 102% (inactive) | 92.9% (inactive) | 12% (inactive) | 80.9 | 92.9 | -8.67% (inactive) | 1.43% (inactive) |
| CCc1cc(-c2[nH]ncc2-c2ccc3c(c2)OCO3)c(O)cc1O | 4.08% (active) | 23.3% (active) | -14.2% (inactive) | 37.5 | 23.3 | 4.94% (inactive) | 27.1% (inactive) |
| CCOc1ccc(C(=O)Nc2cc(C)on2)cc1OCC | 90.1% (inactive) | 89.9% (inactive) | 0.35% (inactive) | 89.6 | 89.9 | -4.87% (inactive) | 3.17% (inactive) |
| O=C(CSc1nc(C2CCCCC2)n(-c2ccccc2)n1)NCCN1C(=O)CSC1=O | 103% (inactive) | 98.8% (inactive) | -4.29% (inactive) | 103 | 98.8 | -5.84% (inactive) | 1.27% (inactive) |
| O=C(CSc1nnc(-c2ccccc2)o1)N1CCN(c2ccccc2)CC1 | 89.9% (inactive) | 98.3% (inactive) | 3.54% (inactive) | 94.8 | 98.3 | -4.53% (inactive) | 1.75% (inactive) |
| CC(C)[C@H](NC(=O)OC(C)(C)C)c1nnc(S(=O)(=O)Cc2c(F)cccc2Cl)o1 | 69.5% (inactive) | 1.65% (active) | 0.065% (inactive) | 1.58 | 1.65 | -2.76% (inactive) | 9.02% (inactive) |
| COC(=O)CSC1=C(C#N)C(c2ccccc2)CC(=O)N1 (configuration not stated) | 71.7% (inactive) | 23.4% (active) | -48.4% (inactive) | 71.7 | 23.4 | -6% (inactive) | 6.19% (inactive) |
| COc1cc(OC)cc(-c2nc(N)n[nH]2)c1 | 97.8% (inactive) | 103% (inactive) | 5.86% (inactive) | 97.3 | 103 | -6.4% (inactive) | 2.06% (inactive) |
| Cc1nn(C)c(C)c1NC(=O)CCSc1nc(-c2ccco2)cc(C(F)(F)F)n1 | 93% (inactive) | 98.8% (inactive) | 3.76% (inactive) | 95 | 98.8 | -2.93% (inactive) | 4.44% (inactive) |
| O=C1CC(Cc2ccccc2)C(=O)N1CCc1ccc2c(c1)OCO2 (configuration not stated) | 97.7% (inactive) | 102% (inactive) | 4.62% (inactive) | 97.7 | 102 | -5.32% (inactive) | 3.65% (inactive) |

| SMILES | viability [1] | viability [2] | differential viability (reversal) ([3]; H69AR cells + 2 uM doxorubicin) | viability [3, 6] [%] | viability [3, 7] [%] | inhibition [4] | inhibition [5] |
| --- | --- | --- | --- | --- | --- | --- | --- |
| O=C(Nc1nnc(C2CCCCC2)s1)c1cccs1 | 102% (inactive) | 93.2% (inactive) | 10.4% (inactive) | 82.9 | 93.2 | 0% (inactive) | -3.81% (inactive) |
| O=C(c1noc2c1CCc1ccccc1-2)N1CCOCC1 | 95.6% (inactive) | 96.4% (inactive) | 6.12% (inactive) | 90.3 | 96.4 | -0.13% (inactive) | -2.86% (inactive) |
| N=c1sc2ccccc2n1-c1ccccc1 | 102% (inactive) | 89% (inactive) | 6.59% (inactive) | 82.4 | 89 | -3.12% (inactive) | 3.33% (inactive) |
| CN1/C(=C\C(=O)Nc2cccnc2)c2ccccc2CC1(C)C | 99.3% (inactive) | 86.5% (inactive) | -4.08% (inactive) | 90.6 | 86.5 | -4.4% (inactive) | -0.95% (inactive) |
| Cn1c(=O)[nH]c(=O)c2c1nc(NCCCn1ccnc1)n2Cc1cccc(Br)c1 | 90.3% (inactive) | 81.7% (inactive) | 8.09% (inactive) | 73.6 | 81.7 | -5.47% (inactive) | 0.95% (inactive) |
| O=C(Cc1ccsc1-c1ccccc1)NO | 72.8% (inactive) | 1.73% (active) | 0.35% (inactive) | 1.39 | 1.73 | -3.82% (inactive) | 4.29% (inactive) |
| CCOc1ccc(N2CC(C(=O)Nc3ccc(F)cc3F)CC2=O)cc1 (configuration not stated) | 110% (inactive) | 111% (inactive) | 19.7% (inactive) | 90.9 | 111 | -0.26% (inactive) | -5.08% (inactive) |
| Cc1cc(/N=C/N(C)C)on1 | 82.4% (inactive) | 93.7% (inactive) | 12% (inactive) | 81.7 | 93.7 | -4.94% (inactive) | 2.06% (inactive) |
| Cn1c(SCC(=O)Nc2cccc3ccccc23)nc(O)cc1=O | 88.3% (inactive) | 89.7% (inactive) | -5.66% (inactive) | 95.4 | 89.7 | -4.67% (inactive) | -0.79% (inactive) |
| Nc1nc(SCCOc2ccccc2)n[nH]1 | 94.1% (inactive) | 97% (inactive) | 6.12% (inactive) | 90.8 | 97 | -5.19% (inactive) | -5.24% (inactive) |
| CCn1c(Cc2ccccc2)nnc1SCC(=O)Nc1nc2ccccc2s1 | 87.9% (inactive) | 104% (inactive) | 4.48% (inactive) | 99.9 | 104 | -3.03% (inactive) | 6.51% (inactive) |
| Cc1onc(-c2ccccc2)c1C(=O)N1CCCSC1=Nc1ccccc1 | 76.9% (inactive) | 92.5% (inactive) | 5.92% (inactive) | 86.6 | 92.5 | -4.55% (inactive) | 0.63% (inactive) |
| CN(CC(=O)Nc1ccccc1Cl)C(=O)COC(=O)CNC(=O)c1ccc(Br)o1 | 95.4% (inactive) | 104% (inactive) | 14.3% (inactive) | 89.5 | 104 | 0.39% (inactive) | 5.4% (inactive) |
| CC(C)CN1C(=O)c2ccc(C(=O)Nc3nccs3)cc2C1=O | 90.8% (inactive) | 104% (inactive) | 21.4% (inactive) | 82.6 | 104 | 0.39% (inactive) | 0.63% (inactive) |
| CC(=O)NC(Cc1ccc(C)cc1)C(=O)NC1CCN(C(=O)c2cnccn2)CC1 (configuration not stated) | 110% (inactive) | 93.3% (inactive) | 2.21% (inactive) | 91.1 | 93.3 | -2.93% (inactive) | 2.22% (inactive) |
| Cc1ccc(S(=O)(=O)NCCCNC(=O)N2CCOCC2)cc1 | 100% (inactive) | 106% (inactive) | 13.5% (inactive) | 92.4 | 106 | -1.05% (inactive) | 3.81% (inactive) |
| CCN(CC)c1ccc2c(c1)C(=O)N(C)C2=O | 71.6% (inactive) | 84.6% (inactive) | 2.22% (inactive) | 82.4 | 84.6 | -0.66% (inactive) | 1.9% (inactive) |
| CCc1nnc(NC(=O)OCc2ccccc2)s1 | 106% (inactive) | 102% (inactive) | 7.5% (inactive) | 94.9 | 102 | -0.91% (inactive) | 11.4% (inactive) |
| CCc1c(C)nc(N)n2c(SCC(=O)N3CCCc4ccccc43)nnc12 | 107% (inactive) | 100% (inactive) | 11.3% (inactive) | 89.1 | 100 | -3.29% (inactive) | -0.32% (inactive) |
| O=C(c1ccncc1)N1CCN(C(=O)c2cccs2)CC1 | 103% (inactive) | 94.6% (inactive) | 5.42% (inactive) | 89.1 | 94.6 | -1.73% (inactive) | -2.38% (inactive) |

Reference: PubChem BioAssay
